Neddyl block: inhibitors of human cullin neddylation; TR-FRET cullin neddylation, biochemical; inhibition, % at 25 µM; 0.58% of 360,000 active; AID 651699; in the data active = inhibition above about 36%
Calb FLC: affects C. albicans growth with fluconazole; C. albicans CaCi-2 + fluconazole, Alamar Blue growth, 48 h; growth inhibition, % (test concentration not listed); 0.57% of 300,000 active; AID 1979;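 active = growth inhibition above about 58% in most replicates, limit read from the data, passing the limit was not always enough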;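 also: all wells also contain fluconazole at 8 µg/ml as a sub-toxic cotreatment; 0% = median of DMSO wells and 100% = median of geldanamycin control wells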
proCasp3 act: procaspase-3 (human) activation. activation, % at 8.5 µM. recombinant procaspase-3 D3A, Ac-DEVD-pNA absorbance 405 nm. 0.11% of 330,000 active;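 active = activation above the mean of all tested compounds plus 3 SD, cut at about 21% in these data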;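 also: 0% = DMSO alone and 100% = DMSO wells spiked with extra 5 µM PC-3 D3A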
Target sequence (P42574 whole entry D9A/D28A/D175A): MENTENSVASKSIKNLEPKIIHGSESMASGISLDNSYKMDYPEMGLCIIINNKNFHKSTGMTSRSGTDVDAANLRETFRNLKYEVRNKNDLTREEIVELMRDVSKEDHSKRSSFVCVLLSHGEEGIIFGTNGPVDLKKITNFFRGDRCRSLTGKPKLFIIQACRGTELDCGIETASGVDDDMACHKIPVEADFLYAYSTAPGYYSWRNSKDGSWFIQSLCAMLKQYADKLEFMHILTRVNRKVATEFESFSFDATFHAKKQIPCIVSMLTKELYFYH
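assay system = Procaspase-3 D3A mutant | signal = absorbance at 405 nm, 0 and 120 min | times = 1 h preincubation plus 2 h reaction at 25 °C | repeats = single replicate | read-out = % activation between DMSO and enzyme-spiked controls | medium = Zinc-free HEPES saline buffer with Triton X-100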
FXN GAA850 act: activators of GAA850 frataxin (FXN) promoter; 0.56% of 360,000 active; HEK293 lucGAA850 FXN promoter luciferase reporter, 24 h; percent of 10 µM SAHA response; AID 540364; activation, % at 6 µM;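 active = activation above the average of all compounds screened plus 3 SD, cutoff fixed separately per campaign, cut at about 7.5% in these data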;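 also: 0% = DMSO wells and 100% = 10 µM SAHA wells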
proCasp7 act: activates human procaspase-7, counter-screen for procaspase-3 activators; 0.093% of 330,000 active; P55210; activation, % at 8.5 µM; recombinant procaspase-7, Ac-DEVD-pNA absorbance 405 nm; D23A/D198A/D206A triple mutant, cannot self-cleave; scale: DMSO 0, 5 µM enzyme 100;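 active = percent activation above the screen-wide mean plus 3 SD, cut at about 25% in these data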
Target sequence (P55210 whole entry D23A/D198A/D206A): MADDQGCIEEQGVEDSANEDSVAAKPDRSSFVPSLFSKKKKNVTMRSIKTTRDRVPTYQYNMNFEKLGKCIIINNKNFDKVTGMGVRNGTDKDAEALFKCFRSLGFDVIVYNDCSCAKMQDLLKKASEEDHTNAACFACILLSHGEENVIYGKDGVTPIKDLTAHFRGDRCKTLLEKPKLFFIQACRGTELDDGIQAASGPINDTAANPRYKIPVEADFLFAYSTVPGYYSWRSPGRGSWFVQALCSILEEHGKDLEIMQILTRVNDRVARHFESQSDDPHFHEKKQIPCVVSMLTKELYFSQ
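Material: Procaspase-7 triple mutant (PC-7 D3A) | Quantity: 2 µM procaspase-7 mutant as dispensed | Reagent: DEVD-pNA substrate | Times: 1 h preincubation, 2 h reaction | Technique: 405 nm absorbance of p-nitroaniline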
HIF activator: HIF pathway transcriptional activation; 0.32% of 300,000 active; U2OS HRE-luciferase reporter, luminescence; normalized: DMSO 0%, desferrioxamine 100%; AID 1910; activation, % at 7.5 µM (by protocol);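 active = mean activation of at least 10% of the iron chelator positive control signal, with at least half of replicates also reaching 10%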
The depositor's hits bear a star; x = no result shown. An excerpt weighted towards active compounds, which were near 1.9% of everything screened.

SMILES	Neddyl block	Calb FLC	proCasp3 act	FXN GAA850 act	proCasp7 act	HIF activator
CCOCC(=O)Nc1c(C(=O)Nc2ccc3c(c2)OCCO3)oc2ccccc12	13	12	3	4	7	2
O=C(CSc1ccc2nnc(-c3cccnc3)n2n1)Nc1ccccc1C(F)(F)F	48*	-1	-2	0	2	0
O=C(CN(C1CCCCC1)S(=O)(=O)c1ccc(F)cc1)NCC1CCCO1 (stereo not drawn)	-52	x	x	12*	x	x
N#Cc1ccc(C=NN2CCCCCC2)cc1	-7	x	x	5	x	x
CCn1c(C)nc2cc(C(=O)N/N=C/c3ccc(O)c(O)c3O)ccc21	-17	76*	x	2	x	0
C#CCOCCOCCOCCNc1nc(N2CCN(C(=O)Cn3cc(CC(C)O)nn3)CC2)nc(N2CCN(C(=O)[C@H]([C@@H](C)CC)n3cc(CCCCN)nn3)CC2)n1 (stereo partly drawn)	-14	x	x	-1	x	x
CCCCN1CCC(=O)C(C(=O)OCC)=C1C(=O)OCC	6	x	x	0	x	x
CNC(=O)NC(=O)C(C)OC(=O)c1c2c(nc3ccccc13)/C(=C/c1cccs1)CC2 (stereo not drawn)	45*	5	-32	4	-18	3
COc1ccc(-c2c[n+](CC(=O)OC3CC(C)CCC3C(C)C)c3n2CCC3)cc1 (stereo not drawn)	4	88*	6	-5	5	1
Cc1cc2c(cc(C(=O)OCC(=O)NCc3ccco3)n2C)s1	-154	102*	-3	-4	2	2
Cc1cn([C@H]2C[C@H](O)[C@@H](CNCc3cc(Br)ccc3OCc3ccccc3)O2)c(=O)[nH]c1=O	-8	x	x	-2	x	x
COc1ccc(NC(=O)CCS(=O)(=O)c2ccc3c(c2)CCN3C(C)=O)cc1	9	-5	3	1	2	10*
[O-]/C(=C(\C(=S)Nc1cccc2ccccc12)[n+]1ccccc1)c1cccs1	-25	1	-12	0	-18	55*
CC(=O)N1CCc2c(sc(NC(=O)C3CC3)c2-c2nc3ccccc3s2)C1	-60	1	2	2	0	0
CCN(CC(=O)Nc1ccc(NC(C)=O)cc1)C(=O)/C=C/c1cn(-c2ccccc2)nc1-c1cccs1	50*	12	-1	-1	-1	0
CCN1CCN(C(C(=O)NC2CCCCC2)c2ccnc3ccccc23)CC1 (stereo not drawn)	-2	x	x	x	x	x
C=CCn1c(=NC(=O)c2ccc(S(=O)(=O)N3CCCc4ccccc43)cc2)sc2cc(S(N)(=O)=O)ccc21	-5	-9	14	1	0	0
CCN(C(=O)COC(=O)CCC(=O)c1ccc(Cl)cc1)c1c(N)n(Cc2ccccc2)c(=O)[nH]c1=O	-17	x	x	-1	x	x
CCOC(=O)C1CCCN(C(=O)c2cc3c(OC)c(OC)c(OC)cc3[nH]2)C1 (stereo not drawn)	32	-2	-6	2	-3	0
O=C(Nc1ncccc1O)c1ccc2c(c1)OCO2	1	7	3	5	2	9.7*
O=C(O)c1ccccc1C(=O)NNc1ccc(F)cc1F	2	-43	11	2	-3	0
Cc1cc(O)ccc1-c1cc(C(=O)NCc2ccc(F)cc2)[nH]n1	8	x	x	-2	x	x
COc1ccc(OC)c(NC(=O)Nc2nc(C(C)N)cs2)c1 (stereo not drawn)	3	x	x	1	x	x
O=C(CCc1nc2ccccc2s1)OCC(=O)c1ccc[nH]1	0	8	3	-2	-1	0
COCCn1c(-c2ccc(OC)cc2)cnc1SCC(=O)Nc1ccc(OC)cc1OC	-2	-4	1	-2	-1	21*
SMILES	Neddyl block	Calb FLC	proCasp3 act	FXN GAA850 act	proCasp7 act	HIF activator
O=C(CN1C(=O)C(=O)N(C2CCCC2)C1=O)NCCc1ccc(Cl)cc1Cl	-25	x	7	1	-3	x
S=c1[nH]c2ncccc2o1	0	1	5	-1	7	0
CCOc1ccc(NC(=O)CCC(=O)N/N=C/c2ccc3c(c2)OCO3)cc1	0	111*	-2	0	-4	0
O=C1NC(=O)/C(=C/c2ccc(OS(=O)(=O)c3ccc(F)cc3F)cc2)N1	-53	8	-12	4	1	41*
O=C(CCC(=O)c1ccccc1)Nc1ccccc1OC(F)F	-5	-8	8	-1	1	1
Cc1ccc2nc(-c3ccc(NC(=O)COC(=O)c4ccc(Br)o4)cc3)sc2c1	31	x	8	1	-2	x
CCOC(=O)c1c(NC(=O)COC(=O)c2ccccn2)sc(C(=O)N(C)C)c1C	-3	9	-6	1	-4	1
CN(C(=O)c1cccc(NC(=O)Cc2ccc(NC(=O)C3CCN(C(=O)C4CCC4)CC3)cc2)c1)C1CC1	11	x	x	-1	x	x
Cn1cccc1-c1cc(C(=O)N2CCc3c([nH]c4ccccc34)C2c2ccccn2)[nH]n1 (stereo not drawn)	13	98*	-2	3	-5	4
COc1ccc(/C=N/NC(=O)c2ccoc2C)cc1O	15	-10	9	3	5	261*
C/C(=N\OCC(=O)N/N=C/c1ccc(C)cc1O)c1cccs1	40*	-9	-10	1	-17	0
CC(C)OCCCNc1ncnc2c1[nH]c1ccccc12	38*	6	7	-5	4	0
CC(C)n1c(N2CCN(C(=O)Nc3ccc(Cl)cc3)CC2)nc2ccccc21	4	73*	2	0	5	0
COc1ccc(NC(=O)CSc2nc3c(c(=O)[nH]2)CCC3)cc1OC	-3	-4	2	1	-6	12*
COc1cc(C(=O)OCc2cc(=O)c(O)co2)ccc1OC(F)F	1	102*	-4	3	5	0
COc1ccc(Cl)cc1Cn1c(C)c(C(=O)NCc2cccc(Cl)c2)sc1=O	-5	x	x	-3	x	x
Cc1c(CCC(=O)NCCCn2ccnc2)c(=O)oc2cc3occ(C(C)(C)C)c3cc12	41*	12	4	-1	5	0
COC(=O)C1=NN(C(=O)c2ccc(Cl)cc2)C(O)(c2ccccc2)C1 (stereo not drawn)	-2	59*	-3	-2	-4	x
O=C(N/N=C/c1cc(Cl)ccc1O)c1ccccc1Br	25	44	-30	0	-48	10*
O=C(CN1CCNCC1)N1CCOCC1	-2	x	x	x	x	x
COc1ccccc1C(C)NC(=O)CCC(=O)N1CCN(S(=O)(=O)c2ccc(Cl)cc2)CC1 (stereo not drawn)	-20	x	x	-1	x	x
CNC(=O)COC(=O)c1c2c(nc3ccccc13)CCC2	2	110*	3	2	9	0
Cc1ccc(C(=O)OCC(=O)Nc2cc(Cl)ccc2C#N)o1	-1	x	x	-1	x	x
COC(=O)C/C=C/N(Cc1ccccc1OC)S(=O)(=O)CCl	-9	x	-8	1	0	x
Cc1ccc(-n2c(SCC(=O)NC3CCS(=O)(=O)C3)nc3ccccc3c2=O)c(C)c1 (stereo not drawn)	5	x	x	-1	x	x

Assay outcomes (PubChem BioAssay)
